Measured values as given in ChEMBL document CHEMBL1126205, “Novel spirosuccinimides with incorporated isoindolone and benzisothiazole 1,1-dioxide moieties as aldose reductase inhibitors and antihyperglycemic agents” (1992).
Where “and” joins values, the source holds several entries; their conditions need not be identical. Equal entries are not always repeated. Calls of active or inactive are those of the source. The calls are words filed in the database; no cut-off is given here.

Tests used:
Rattus norvegicus [1] = assay: In vivo galactitol inhibitory activity measured by its ability to inhibit galactitol accumulation in lens at 66 mg/Kg/day; format: functional; conditions: Lens of camera-type eye
Outline: (§1)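 Rats (n = 6) fed 20% galactose for 4 days, with compound given in the diet at the stated daily dose. Galactitol accumulation was measured in lens, sciatic nerve and diaphragm, and % inhibition was taken versus the nontreated group. Means are from three to eight drug-treated tissue samples. Dunnett's multiple comparison test was applied, with p > 0.05 reported as not significant.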

Mus musculus [2] = assay: Antihyperglycemic activity measured as percent decrease in mice plasma glucose at 100 mg/Kg/day; format: functional
Outline: (§2)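 Male db/db (C57BL/KsJ) mice, 4–6 per group, dosed at 100 mg/kg per day. Plasma glucose of the drug-treated group is expressed as percent decrease relative to a vehicle-treated control group. Values are mean ± SE, with p < 0.05 marked.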

[3] = target: Aldo-keto reductase family 1 member B1 (Bos taurus) (UniProt P16116); assay: In vitro aldose reductase inhibitory activity measured by NADPH-dependent inhibition of glyceraldehyde reduction in a partially purified bovine lens preparation at 10E-6 M
Outline: (§3)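 Aldose reductase partially purified from bovine lens. Inhibition of NADPH-dependent glyceraldehyde reduction is measured at the single stated concentration and reported as percent inhibition, the mean of two determinations.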

Rattus norvegicus [4] = assay: In vivo galactitol inhibitory activity measured by its ability to inhibit galactitol accumulation in sciatic nerve at 66 mg/Kg/day; format: functional; outline: as §1
Rattus norvegicus [5] = assay: In vivo galactitol inhibitory activity measured by its ability to inhibit galactitol accumulation in diaphragm at 66 mg/kg/day; format: functional
Outline: (§4)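 Rats (n = 6) fed 20% galactose for 4 days, with compound given in the diet at the stated mg/kg per day. Galactitol accumulation in lens, sciatic nerve or diaphragm is scored as percent inhibition versus the non-treated group, as means of 3–8 drug-treated tissue samples. Dunnett's multiple comparison test applies; NS means p > 0.05.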

[6] = target: Aldo-keto reductase family 1 member B1 (Bos taurus) (UniProt P16116); assay: In vitro aldose reductase inhibitory activity measured by NADPH-dependent inhibition of glyceraldehyde reduction in a partially purified bovine lens preparation at 10E-7 M; outline: as §3
[7] = target: Aldo-keto reductase family 1 member B1 (Bos taurus) (UniProt P16116); assay: In vitro aldose reductase inhibitory activity measured by NADPH-dependent inhibition of glyceraldehyde reduction in a partially purified bovine lens preparation at 10E-5 M; outline: as §3
Mus musculus [8] = assay: Antihyperglycemic activity measured as percent decrease in mice plasma glucose at 20 mg/Kg/day; format: functional
Outline: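 Male db/db (C57BL/KsJ) mice, 4–6 per group, dosed at the stated mg/kg per day. Plasma glucose is expressed as percent decrease versus the vehicle-treated group. Values are mean ± SE.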

Rattus norvegicus [9] = assay: In vivo galactitol inhibitory activity measured by its ability to inhibit galactitol accumulation in lens at 6 mg/Kg/day; NS=Not significant (% Inhibition); format: functional, organism-based; conditions: Lens of camera-type eye; outline: as §4
Rattus norvegicus [10] = assay: In vivo galactitol inhibitory activity measured by its ability to inhibit galactitol accumulation in lens at 3 mg/Kg/day; NS=Not significant (% Inhibition); format: functional, organism-based; conditions: Lens of camera-type eye; outline: as §4
Rattus norvegicus [11] = assay: In vivo galactitol inhibitory activity measured by its ability to inhibit galactitol accumulation in lens at 50 mg/Kg/day; format: functional; conditions: Lens of camera-type eye; outline: as §4
Rattus norvegicus [12] = assay: In vivo galactitol inhibitory activity measured by its ability to inhibit galactitol accumulation in sciatic nerve at 9 mg/Kg/day; format: functional; outline: as §1
Rattus norvegicus [13] = assay: In vivo galactitol inhibitory activity measured by its ability to inhibit galactitol accumulation in sciatic nerve at 3 mg/Kg/day; NS=Not significant (% Inhibition); format: functional, organism-based; outline: as §1
Rattus norvegicus [14] = assay: In vivo galactitol inhibitory activity measured by its ability to inhibit galactitol accumulation in sciatic nerve at 6 mg/Kg/day; NS=Not significant (% Inhibition); format: functional, organism-based; outline: as §1
Rattus norvegicus [15] = assay: In vivo galactitol inhibitory activity measured by its ability to inhibit galactitol accumulation in diaphragm at 9 mg/Kg/day; format: functional; outline: as §4
Rattus norvegicus [16] = assay: In vivo galactitol inhibitory activity measured by its ability to inhibit galactitol accumulation in sciatic nerve at 50 mg/Kg/day; format: functional; outline: as §1
Rattus norvegicus [17] = assay: In vivo galactitol inhibitory activity measured by its ability to inhibit galactitol accumulation in lens at 9 mg/Kg/day; format: functional; conditions: Lens of camera-type eye; outline: as §1
Rattus norvegicus [18] = assay: In vivo galactitol inhibitory activity measured by its ability to inhibit galactitol accumulation in diaphragm at 6 mg/Kg/day; format: functional; outline: as §4
Rattus norvegicus [19] = assay: In vivo galactitol inhibitory activity measured by its ability to inhibit galactitol accumulation in diaphragm at 3 mg/Kg/day; format: functional; outline: as §4
Rattus norvegicus [20] = assay: In vivo galactitol inhibitory activity measured by its ability to inhibit galactitol accumulation in diaphragm at 50 mg/Kg/day; format: functional; outline: as §4
[21] = target: Aldo-keto reductase family 1 member B1 (Bos taurus) (UniProt P16116); assay: in vitro aldose reductase inhibitory activity measured by NADPH-dependent inhibition of glyceraldehyde reduction in a partially purified bovine lens preparation at 10e -7M conc.; g=no inhibitory activity
Outline: (§5)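 Partially purified aldose reductase from bovine lens. Inhibition of NADPH-dependent glyceraldehyde reduction was measured at a single test concentration. Values are % inhibition of enzymatic activity, mean of two determinations.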

[22] = target: Aldo-keto reductase family 1 member B1 (Bos taurus) (UniProt P16116); assay: in vitro aldose reductase inhibitory activity measured by NADPH-dependent inhibition of glyceraldehyde reduction in a partially purified bovine lens preparation at 10e -6M conc.; outline: as §5
Mus musculus [23] = assay: Antihyperglycemic activity was determined by measuring percent decrease in plasma glucose at 100 mg/kg/day; format: functional; outline: as §2
Rattus norvegicus [24] = assay: In vivo galactitol inhibitory activity measured by its ability to inhibit galactitol accumulation in lens at 94 mg/Kg/day; NS=not significant; format: functional, organism-based; conditions: Lens of camera-type eye; outline: as §1
Rattus norvegicus [25] = assay: In vivo galactitol inhibitory activity measured by its ability to inhibit galactitol accumulation in sciatic nerve at 94 mg/kg/day; NS=not significant; format: functional, organism-based; outline: as §1
Rattus norvegicus [26] = assay: In vivo galactitol inhibitory activity measured by its ability to inhibit galactitol accumulation in sciatic nerve at 101 mg/kg/day; NS=Not significant (% Inhibition); format: functional, organism-based; outline: as §1
Rattus norvegicus [27] = assay: In vivo galactitol inhibitory activity measured by its ability to inhibit galactitol accumulation in diaphragm at 101 mg/kg/day; format: functional; outline: as §4
Rattus norvegicus [28] = assay: In vivo galactitol inhibitory activity measured by its ability to inhibit galactitol accumulation in lens at 101 mg/Kg/day; NS=Not significant (% Inhibition); format: functional, organism-based; conditions: Lens of camera-type eye; outline: as §4
Rattus norvegicus [29] = assay: In vivo galactitol inhibitory activity measured by its ability to inhibit galactitol accumulation in sciatic nerve at 79 mg/Kg/day; format: functional; outline: as §1
Rattus norvegicus [30] = assay: In vivo galactitol inhibitory activity measured by its ability to inhibit galactitol accumulation in lens at 79 mg/Kg/day; format: functional; conditions: Lens of camera-type eye; outline: as §1
Rattus norvegicus [31] = assay: In vivo galactitol inhibitory activity measured by its ability to inhibit galactitol accumulation in lens at 25 mg/Kg/day; format: functional, Lens of camera-type eye; outline: as §4
Rattus norvegicus [32] = assay: In vivo galactitol inhibitory activity measured by its ability to inhibit galactitol accumulation in lens at 6 mg/Kg/day; format: functional, Lens of camera-type eye; outline: as §4
Rattus norvegicus [33] = assay: In vivo galactitol inhibitory activity measured by its ability to inhibit galactitol accumulation in diaphragm at 79 mg/Kg/day; format: functional; outline: as §4
Rattus norvegicus [34] = assay: In vivo galactitol inhibitory activity measured by its ability to inhibit galactitol accumulation in lens at 53 mg/Kg/day; format: functional, Lens of camera-type eye; outline: as §4
Rattus norvegicus [35] = assay: In vivo galactitol inhibitory activity measured by its ability to inhibit galactitol accumulation in lens at 81 mg/Kg/day; format: functional; conditions: Lens of camera-type eye; outline: as §1
Rattus norvegicus [36] = assay: In vivo galactitol inhibitory activity measured by its ability to inhibit galactitol accumulation in diaphragm at 81 mg/Kg/day; format: functional; outline: as §4
Rattus norvegicus [37] = assay: In vivo galactitol inhibitory activity measured by its ability to inhibit galactitol accumulation in sciatic nerve at 81 mg/Kg/day; format: functional; outline: as §1
Rattus norvegicus [38] = assay: In vivo galactitol inhibitory activity measured by its ability to inhibit galactitol accumulation in lens at 10 mg/Kg/day; NS=Not significant (% Inhibition); format: functional; conditions: Lens of camera-type eye; outline: as §4
Rattus norvegicus [39] = assay: In vivo galactitol inhibitory activity measured by its ability to inhibit galactitol accumulation in lens at 10 mg/Kg/day; format: functional; conditions: Lens of camera-type eye; outline: as §4

CN1C(=O)c2ccccc2C12CC(=O)NC2=O (centres undefined)
inhibition in vivo at 66 mg/kg/day (Rattus norvegicus [1]): 32% | Decrease (Mus musculus [2]): <15% | inhibition [3]: 45% | inhibition in vivo at 66 mg/kg/day (Rattus norvegicus [4]): 63% | inhibition in vivo at 66 mg/kg/day (Rattus norvegicus [5]): 58% | inhibition [6]: 11%

O=C1CC2(C(=O)N1)c1ccccc1S(=O)(=O)N2Cc1ccc(Cl)c(Cl)c1 (centres undefined)
Decrease (Mus musculus [2]): 27% | inhibition [3]: 0% | inhibition [7]: 63% | Decrease (Mus musculus [8]): <15%

CN1C(=O)c2cc(Cl)c(Cl)cc2C12CC(=O)NC2=O (centres undefined)
inhibition (Rattus norvegicus [9]): inactive | inhibition (Rattus norvegicus [10]): inactive | inhibition in vivo at 50 mg/kg/day (Rattus norvegicus [11]): 71% | inhibition in vivo at 9 mg/kg/day (Rattus norvegicus [12]): 25% | inhibition (Rattus norvegicus [13]): inactive | inhibition (Rattus norvegicus [14]): inactive | inhibition in vivo at 9 mg/kg/day (Rattus norvegicus [15]): 57% | inhibition in vivo at 50 mg/kg/day (Rattus norvegicus [16]): 94% | Decrease (Mus musculus [2]): 31% | inhibition in vivo at 9 mg/kg/day (Rattus norvegicus [17]): 10% | inhibition [3]: 83% | inhibition in vivo at 6 mg/kg/day (Rattus norvegicus [18]): 44% | inhibition in vivo at 3 mg/kg/day (Rattus norvegicus [19]): 25% | inhibition in vivo at 50 mg/kg/day (Rattus norvegicus [20]): 90% | inhibition [6]: 38%

CC1(COc2ccc(CC3SC(=O)NC3=O)cc2)CCCCC1 (centres undefined) [CIGLITAZONE]
inhibition [21]: inactive | inhibition [22]: 9% | Decrease (Mus musculus [23]): 32% | inhibition (Rattus norvegicus [24]): inactive | inhibition (Rattus norvegicus [25]): inactive

O=C1CC2(C(=O)N1)c1ccccc1C(=O)N2Cc1ccc(Br)cc1F (centres undefined)
inhibition (Rattus norvegicus [26]): inactive | inhibition in vivo at 101 mg/kg/day (Rattus norvegicus [27]): 30% | Decrease (Mus musculus [2]): 36% | inhibition [3]: 54% | inhibition (Rattus norvegicus [28]): inactive | inhibition [6]: 7%

CN1C(=O)c2ccc(Cl)cc2C12CC(=O)NC2=O (stereo in doubt; 32)
inhibition in vivo at 79 mg/kg/day (Rattus norvegicus [29]): 80% | inhibition in vivo at 79 mg/kg/day (Rattus norvegicus [30]): 81% | Inhibition (Rattus norvegicus [31]): 51% and 84% and 81% | Inhibition (Rattus norvegicus [32]): 28% and 53% | Decrease (Mus musculus [2]): <15% | inhibition in vivo at 79 mg/kg/day (Rattus norvegicus [33]): 92% | Inhibition (Rattus norvegicus [34]): 69% and 92% and 90%

CN1C(=O)c2cc(Cl)ccc2C12CC(=O)NC2=O (centres undefined)
inhibition in vivo at 81 mg/kg/day (Rattus norvegicus [35]): 54% | inhibition (Rattus norvegicus [9]): inactive | inhibition (Rattus norvegicus [10]): inactive | inhibition in vivo at 81 mg/kg/day (Rattus norvegicus [36]): 81% | inhibition in vivo at 6 mg/kg/day (Rattus norvegicus [32]; Rattus norvegicus, Lens of camera-type eye): 31% | inhibition in vivo at 81 mg/kg/day (Rattus norvegicus [37]): 77% | Decrease (Mus musculus [2]): <15% | inhibition [3]: 72% | inhibition (Rattus norvegicus [38]): inactive | inhibition in vivo at 10 mg/kg/day (Rattus norvegicus [39]): 34% | inhibition [6]: 21%
